# High-throughput results deposited in PubChem BioAssay by several laboratories.
# Most compounds without a hit are left out; they make up all but 1.3% or so of the library.
# Mdm2 ligase inh – blocks human Mdm2 ubiquitin ligase activity; 210,000 compounds, 0.11% hits; signal enhancement, % at 5 µM; cell-based MDM2 ubiquitination luciferase reporter, 2 h; 0 = plate control, 100 = twice control, blank-subtracted; AID 1230;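 active means signal enhancement of 30% or more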;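 further: luminescence tracks abundance of the self-degrading MDM2-luciferase fusion protein; higher signal means inhibition of MDM2 E3 ligase activity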
#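 Material: stable MDM2–luciferase fusion reporter cells / Quantity: 2000 cells/well / Dosing: single 5 µM compound dose, 0.2% final DMSO / Buffer or medium: DMEM / Schedule: 4 h cell settling then 2 h compound exposure, 37 °C / Detection: luminescence with SteadyLite reagent, 15 min at room temperature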
# S1P4 ag – activates the human S1P4 receptor; O95977; S1P4-expressing cell line, agonist reporter assay; activation, % at 4.98 µM; 220,000 compounds, 0.35% hits; AID 1509; in the data active means activation above about 11%;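 further: 0% = DMSO vehicle and 100% = reference agonist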
# S1P4 antagonist – human S1P4 receptor antagonism; O95977; S1P4-expressing cells, antagonist mode, reporter read-out; inhibition, % at 4.98 µM; 220,000 compounds, 0.26% hits; AID 1510; in the data active means inhibition above about 29%;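 further: 0% = wells stimulated with agonist and 100% = vehicle wells without agonist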
# Dynein cargo inh – blocks dynein driven cargo transport along microtubules. 3617.4 mouse cells, GR-EGFP nuclear translocation imaging; test concentration mostly 20 µM; stimulated with dexamethasone, 1 µM; hits give low values. z-score, hits read low. 220,000 compounds, 0.47% hits. AID 1381;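 active means plate z-score of nuclear minus cytoplasmic receptor signal below a set negative limit, without overly bright fluorescence or cell loss, cut at about -3.5 in these data, passing the limit was not always enough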;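 further: z-score of nuclear minus cytoplasmic ring GR-EGFP intensity difference per well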
#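 Medium: Induction medium lacking tetracycline, stripped serum | Probe or stimulus: 1.0 µM final dexamethasone stimulus | Schedule: 48 h induction, then 1 h compound, then 30 min agonist, 37 °C | Signal: Automated 10x imaging of fixed Hoechst-stained cells | Evaluation: Per-cell GR-EGFP intensity, nucleus versus surrounding cytoplasmic ring, well-averaged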
# S1P3 antag-1 – antagonists of human S1P3 receptor; CHO S1P3 NFAT-BLA reporter, FRET fluorescence, antagonist mode; 170,000 compounds, 0.27% hits; Q99500; inhibition, % at 4.98 µM;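 active means inhibition above the plate cutoff, the mean inhibition of test wells on that plate plus 3 SD, cut at about 28% in these data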;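 further: cells challenged with S1P at its EC80 of 0.8 µM; blue over green emission ratio from cleaved BLA substrate after 4 h stimulation; 0% = S1P-stimulated wells and 100% = unstimulated DMSO-only wells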
# Target sequence (Q99500 whole entry, looked up): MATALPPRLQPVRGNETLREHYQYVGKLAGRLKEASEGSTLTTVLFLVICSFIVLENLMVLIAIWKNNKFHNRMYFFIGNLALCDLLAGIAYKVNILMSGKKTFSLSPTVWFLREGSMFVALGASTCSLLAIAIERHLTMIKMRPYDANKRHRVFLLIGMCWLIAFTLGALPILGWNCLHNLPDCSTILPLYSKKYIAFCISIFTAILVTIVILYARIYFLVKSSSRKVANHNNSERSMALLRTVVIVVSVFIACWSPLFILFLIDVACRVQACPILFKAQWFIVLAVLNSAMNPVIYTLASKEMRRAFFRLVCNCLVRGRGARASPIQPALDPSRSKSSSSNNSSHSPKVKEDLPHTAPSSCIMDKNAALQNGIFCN
# Hsp70 activator – Hsp70 transcriptional activation, primary screen; HeLa Hsp70 promoter luciferase reporter, luminescence; scaled: vehicle 0, proteasome-inhibitor control 100%; activation, % at 10 µM; 200,000 compounds, 0.04% hits; AID 1203;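 active means activation above the mean across all tested compounds plus 3 SD, cutoff set per campaign, cut at about 5.5% in these data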;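 further: 100% = MG132 at 30 µM as the positive control and 0% = DMSO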
# S1P3 antag-2 – confirmation of human S1P3 receptor antagonists. shares compounds with S1P3 antag-1. CHO S1P3 NFAT-BLA reporter, FRET, antagonist mode. inhibition, % at 4.98 µM. 240 compounds, 30% hits;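 active means inhibition above the hit threshold that was computed for the earlier primary screen, cut at about 30% in these data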;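 further: 0% = S1P-stimulated wells and 100% = unstimulated DMSO-only wells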
# * marks the source's active call; other numbers are inactive results; . = no result given.
SMILES,Mdm2 ligase inh,S1P4 ag,S1P4 antagonist,Dynein cargo inh,S1P3 antag-1,Hsp70 activator,S1P3 antag-2
Cc1ccn2cc(C(=O)NCc3ccco3)nc2c1,-5,1,1,-1.2,30*,0,-13
COc1ccc(CC(=O)NNS(=O)(=O)c2ccc(F)cc2)cc1OC,-6,1,6,-0.49,-16,0,.
COc1c(C)cc(C(=O)C2CCCN(C(=O)c3snnc3C)C2)cc1C (stereo not given),0,2,-19,0.14,1,0,.
O=C1c2cccc3c(N4CCCCC4)ccc(c23)C(=O)N1c1ccccc1O,-6,-2,18,-0.46,48*,0,33*
COc1cc(/C=C(/C#N)C(=O)c2c(C)[nH]c3ccccc23)ccc1OCC#N,.,1,3,2.3,30*,.,-6
O=C(NCCc1c[nH]c2ccccc12)/C(=C/c1cccnc1)NC(=O)c1cccs1,-7,2,-4,0.41,-3,0,.
Cc1cnc(CN(C)Cc2nc(Cc3cccc(C(F)(F)F)c3)no2)[nH]1,-11,1,10,0.92,-3,0,.
CCCCCCCCCn1c2c(c(=N)c3c1CCC3)CCCC2,-39,1,-15,1.8,55*,0,41*
O=C1N/C(=C\c2ccc(O)cc2)C(O)=C1C=NCc1ccccc1,18,0,-7,-0.98,29*,0,22
CCOc1ccc(-c2nnc(SCC(=O)Nc3cc(C)on3)o2)cc1,2,-2,-31,-0.18,33*,0,-20
COc1c(F)c(F)c(C(=O)Nc2ccc(-c3nc4ccccc4[nH]3)cc2)c(F)c1F,-12,0,-10,-0.49,28*,0,19
CCOC(=O)c1c(C)n(C)c2ccc(OC(=O)c3ccco3)cc12,-6,-1,-4,-0.06,.,0,.
Cc1ccc(OCC(O)CNCc2ccccc2)cc1C (stereo not given),-8,-1,1,-1.3,1,.,.
C=CCNCC(=O)N1N=C(c2ccc3ccccc3c2)CC1c1ccc(OC)cc1 (stereo not given),-8,0,1,-0.24,31*,0,2
Cc1cccc2c1NC(=O)/C2=C\C(=O)c1cccs1,-10,1,24,0.19,.,0,.
Cc1ccc2cc(/C=N/Nc3nc4ccccc4[nH]3)c(Cl)nc2c1,-68,2,1,-0.58,46*,0,8
O=C(COC(=O)CCCOc1ccc(Cl)cc1Cl)Nc1cccc(Cl)c1,-25,1,-27,-0.067,43*,0,-26
Cc1sc(NC(=O)C2C3CCC(O3)C2C(=O)O)nc1-c1ccc(CC(C)C)cc1 (stereo not given),-15,-1,0,0.81,106*,0,-15
C/C(=N\NC(=O)CSc1nc2ccccc2s1)c1cccnc1,-8,-2,9,0.13,-4,.,.
O=C(c1cc(C(=O)N2CCOCC2)c2nc3ccccc3n2c1)c1cc(Cl)cc(Cl)c1O,.,-1,-42,2,31*,.,-18
COc1ccc(C)c(-n2c(N)cc(=O)n(Cc3ccccc3)c2=O)c1,-18,2,-9,0.41,7,.,.
Cn1c(-c2c(N)n(-c3ccccc3)c3nc4ccccc4nc23)nc2ccccc21,-22,1,20,-0.08,68*,0,45*
COc1ccc(OC)c(NS(=O)(=O)c2ccc(Cl)nc2)c1,-6,0,-11,-0.22,-6,0,.
O=C(CSc1nnc(-c2cccs2)o1)N1CCc2ccccc21,-6,2,-22,-0.1,10,0,.
O=C1CCC(C(=O)N2CCCC(C(=O)c3ccc4c5c(cccc35)CC4)C2)=NN1 (stereo not given),-8,2,-26,-0.036,0,0,.
COCCNC(=S)N/N=C/c1ccc(-c2ccc([N+](=O)[O-])cc2)o1,-19,-1,13,-1.6,31*,.,32*
CC(Oc1ccccc1Cl)C(=O)N1CCOCC1 (stereo not given),-9,2,-4,-0.47,46*,0,-19
CCc1nnc(N2C(=O)c3ccccc3C2(O)c2ccccc2)s1 (stereo not given),8,1,1,-0.37,0,.,.
O=C(c1ccccc1)c1ccccc1C(=O)N1CCN(C(=O)c2ccccc2)CC1,-20,0,6,-0.14,-18,0,.
